# In the library only some 2% were active in any assay of this set; here they are far more common.
# SR-BI HDL uptake: inhibitors of SR-BI mediated HDL lipid uptake, primary screen, ldlA[mSR-BI] cells, fluorescence, single point; ldlA[mSR-BI] CHO cells, DiI-HDL uptake fluorescence, 3 h; inhibition, % at 12.5 µM; 320,000 compounds, 0.96% hits; AID 488896, 2010;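 active = mean replicate inhibition of at least 70% and a set share of replicates each scoring 70 or more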;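 also: 0% = median of neutral control wells and 100% = median of positive control wells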
# CDK5 p35 inh: inhibitors of human CDK5/p35 kinase, primary screen, biochemical, single concentration | Recombinant CDK5/p35, ADP-Glo luminescence, 60 min | 330,000 compounds, 0.01% hits | Cyclin-dependent kinase 5 (Homo sapiens) + Cyclin-dependent kinase 5 activator 1 (Homo … | inhibition, % at 10 µM;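 active = highest replicate inhibition of at least 50% and at least 75% of replicates reaching 50%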;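 also: plate controls were DMSO neutral control for no effect and GW8510 at 10 µM for full effect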
# Target sequence (Q00535 whole entry, looked up): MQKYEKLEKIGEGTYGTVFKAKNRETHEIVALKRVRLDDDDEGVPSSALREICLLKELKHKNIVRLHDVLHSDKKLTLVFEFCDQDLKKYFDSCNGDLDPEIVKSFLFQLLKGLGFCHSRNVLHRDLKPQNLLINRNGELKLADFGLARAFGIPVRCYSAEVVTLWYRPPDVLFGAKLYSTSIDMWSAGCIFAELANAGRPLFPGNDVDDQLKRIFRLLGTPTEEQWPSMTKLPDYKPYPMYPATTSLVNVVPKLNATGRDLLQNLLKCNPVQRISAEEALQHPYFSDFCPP
# Target sequence (Q15078 whole entry, looked up): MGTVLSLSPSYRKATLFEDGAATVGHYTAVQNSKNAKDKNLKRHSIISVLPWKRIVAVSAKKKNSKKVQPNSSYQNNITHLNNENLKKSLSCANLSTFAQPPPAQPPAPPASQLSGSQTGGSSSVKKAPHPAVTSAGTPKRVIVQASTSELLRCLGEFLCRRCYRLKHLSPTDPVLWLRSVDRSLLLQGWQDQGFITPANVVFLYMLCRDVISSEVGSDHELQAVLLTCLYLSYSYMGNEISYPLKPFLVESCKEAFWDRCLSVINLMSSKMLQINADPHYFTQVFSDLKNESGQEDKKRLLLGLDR
# dFosB activator: activators of delta FosB homodimer, primary screen, biochemical, fluorescence polarization, TAMRA-CDK5 oligo, single point. Protein FosB (Mus musculus), P13346. purified delta FosB; percent of positive-control signal above neutral wells. activation, % at 25 µM. 340,000 compounds, 0.99% hits. AID 493131, 2011;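 active = mean activation above about 17%, with every replicate also reaching it, limit read from the data, passing the limit was not always enough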
# SR-BI uptake up: activators of SR-BI mediated DiI-HDL uptake, primary screen, ldlA[mSR-BI] CHO cells, DiI fluorescence; 3 h; 100 = double the neutral-control signal; activation, % at 12.5 µM; 320,000 compounds, 0.096% hits; AID 504775, 2011;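 active = mean replicate activation of at least 60% and every replicate at or above 60%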;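 also: 0% = median plate neutral-control signal and 100% = twice that signal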
#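 Test system: SR-BI-overexpressing, LDLR-lacking CHO cells; Also added: labelled HDL, 10 µg/mL; Measured by: bottom-read cell fluorescence after medium removal, ex 550/em 595 nm; Timing: 3 h uptake period with compound, 37 °C; Buffer or medium: F12, 0.5% BSA, 25 mM HEPES; Doses: single compound concentration, delivered by pin transfer.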
# Numbers without * were called inactive; i = inactive; ? = inconclusive; . = no result shown.
SMILES,SR-BI HDL uptake,CDK5 p35 inh,dFosB activator,SR-BI uptake up
COc1ccc(-n2nc(C(=O)NCC(=O)NCc3ccc(F)cc3)c3ccccc3c2=O)cc1OC,8,0,126*,-8
CCOC(=O)C1CCCN(C(=O)c2cc(-c3ccc(F)cc3)nc3ccccc23)C1 (stereo not drawn),70*,0,-7,-70
CC(C)(C)C1CCc2c(sc(NC(=O)C3CCCO3)c2C(N)=O)C1 (stereo not drawn),78*,1,-4,-78
CCOC(=O)/C(=C/c1ccc(OC(F)F)cc1)C1=Nn2c(nnc2-c2ccc(Cl)cc2)SC1,39,1,-8,-39
COc1ccccc1C(=O)NC(=S)Nc1ccc(N2CCOCC2)c(Cl)c1,48,0,-3,-47
O=C(Nc1ncc(Cc2cc(Cl)ccc2Cl)s1)c1ccc([N+](=O)[O-])cc1,82*,1,-16,-82
O=[N+]([O-])c1ccc(O)c(/C=N/Nc2nn[nH]n2)c1,2,0,2,-2
COc1ccc(Nc2nc(-c3cccs3)nc3ccccc23)cc1,75*,3,-11,-75
O=C(O)CSCC(=O)N(c1ccccc1)c1ccccc1,11,0,-5,-11
CC(C)C(=O)Nc1ccc(-c2ccc3nncn3n2)cc1,.,1,-9,.
Cc1oc(-c2ccccc2Cl)nc1CS(=O)CC(=O)NCc1ccccc1Cl (stereo not drawn),7,-2,-9,-7
CN(C)c1ccc(C=c2c3ccccc3n3c2cc(-c2ccccc2)[n+]3C)cc1,-58,4,100*,58
Clc1ccc2c(NCCNC3CCCCC3)ccnc2c1,-26,-1,45*,26
O=C(C1CCCC1)N1CCC(CC2CC(c3cccc(Br)c3)=NO2)(C(=O)NCC2CCCCC2)CC1 (stereo not drawn),43,-1,-13,-43
CN(C)CCNC(=O)c1cccc2ccc(-c3ccc(-c4ccccc4)cc3)nc12,-11,-1,-60,11
Cc1cccc2c1-c1sc(C(=O)Nc3nccs3)cc1CO2,66,-1,?,-66
C/C(CS(=O)(=O)c1ccc(Cl)c(Cl)c1)=N/NC(N)=S,81*,2,-6,-81
CC(C)(C)c1ccc(OCc2ccc(C(=O)N/N=C3\CC4CC=CC34)cc2)cc1 (stereo not drawn),79*,0,-1,-79
CCOc1cccc(CNCCO)c1OCc1ccc(Cl)cc1Cl,-19,-1,-12,19
CCCc1nnc(NC(=O)CCS(=O)(=O)c2ccccc2)s1,5,3,-1,-5
COCCN=c1scc(-c2cc(OC)c(OC)c(OC)c2)n1/N=C/c1c(C)[nH]c2ccccc12,92*,-1,-9,-92
Cc1ccc(-c2cc(C(F)F)nc(NCC3CCCO3)n2)cc1 (stereo not drawn),-224,-1,-15,223*
COc1cc(N)c(Cl)cc1NC(=O)c1ccccc1,4,-3,-1,-4
Cc1ccc(NC(=S)c2nc3ccccc3[nH]2)cc1,77*,0,-6,-77
CC(=O)c1cccc(NC(=O)Nc2csc3c2CCCC3)c1,75*,0,-9,-75
SMILES,SR-BI HDL uptake,CDK5 p35 inh,dFosB activator,SR-BI uptake up
CCCCNc1c(-c2cccc(-c3ccc(OC)cc3)c2)nc2cc(C)ccn12,73*,2,-5,-73
COc1ccc2cc(CN(CC3CCCO3)S(=O)(=O)c3ccccc3)c(=O)[nH]c2c1 (stereo not drawn),-11,3,-11,11
OCCNc1c2ccccc2nc2ccccc12,-7,2,20*,7
CCCOc1ccc(C(=O)Nc2ccc(S(=O)(=O)N3CCN(C)CC3)cc2)cc1,19,-1,-8,-19
O=C(Nc1ncc(Cc2cccc(Cl)c2Cl)s1)c1ccc([N+](=O)[O-])cc1,66,3,-1,-66
COc1cc(C#N)ccc1OC(=O)C1CCN(C(=O)c2ccc(F)cc2)CC1,-10,-1,-8,10
CC(C)CCN1CC(O)=C(c2nc(-c3ccc(Cl)cc3)cs2)C1=N,76*,0,0,-76
Cc1cccc2cc3c(N)c(C#N)sc3nc12,19,0,-4,-19
COc1ccc(OC)c(NC(=O)c2cc(-c3cc(Cl)ccc3O)n[nH]2)c1,70,-1,?,-70
Cc1ccc2nc(N(CCCN(C)C)C(=O)c3ccc4c(c3)CCCC4)sc2c1,0,1,1,0
Cc1cccc2cc(-c3nc4c(C)cccn4c3NCc3ccco3)c(=O)[nH]c12,-8,0,-2,8
COC(=O)c1[nH]c(=O)c2ccccc2c1OCc1ccccc1,-200,-1,-15,200*
O=c1c2ccccc2nnn1-c1ccccc1,-356,-2,-5,356*
O=C(Cn1cc([N+](=O)[O-])cn1)N1CCN(Cc2ccc3c(c2)OCO3)CC1,-9,1,-3,9
CCOC(=O)C(=O)NC12CC3CC(CC(C3)C1)C2,-63,1,4,63*
Cc1ccc(-c2cc(C(=O)N/N=C/c3ccccc3O)n[nH]2)o1,83*,2,51*,-83
CCCN1C(=O)c2cc(C(=O)Nc3ccc(OC)cc3OC)ccc2C1Nc1ccc(OC)cc1OC (stereo not drawn),74*,0,-2,-74
O=C(Nc1cccc([N+](=O)[O-])c1)c1cc2ccccc2cc1O,129*,1,-14,-129
N#Cc1c(NC(=O)CSc2ncn[nH]2)sc2c1CCCC2,12,2,-1,-12
COc1ccc(-c2csc(NC(=O)[C@H](C)N3C(=O)C4CC=CCC4C3=O)n2)cc1OC (stereo partly drawn),71*,1,-7,-71
CC1CCc2c(nc3ncnn3c2NCCc2ccccc2F)C1 (stereo not drawn),73*,0,-9,-73
CCOc1ccc(N(CC(=O)NC2CC2)S(=O)(=O)c2ccc(C)cc2)cc1,-22,-3,0,22
COc1ccc(C(=O)NCC(=O)OCc2cccc(Br)c2)cc1,9,0,-5,-9
Cc1nn(-c2ccccc2)c(N2CCCC2)c1/C=N/NC(=S)Nc1cc(C(F)(F)F)ccc1Cl,86*,1,-10,-86
Cc1nn(Cc2ccccc2)c(C)c1C(=O)N1CCN(S(=O)(=O)/C=C/c2ccccc2)CC1,7,-1,-12,-7
CCCc1ccc(OCC(O)CN2CCN(c3ccccn3)CC2)cc1 (stereo not drawn),-1,2,2,1
O=C(Nc1ccccc1)C1=C(N2CCOCC2)/C(=C/c2cccnc2)CC1,36,-1,-5,-36
Cc1ccc2nc(C(Cl)(Cl)Cl)nc(N/N=C/c3ccc([N+](=O)[O-])cc3)c2c1,91*,0,3,-91
